Consider 15 compounds from ChEMBL document CHEMBL4334435, “A focused structure-activity relationship study of psoralen-based immunoproteasome inhibitors” (Medchemcomm, 2019).

For data set [1], the target named is T1, Proteasome subunit beta type-8 (Homo sapiens) (UniProt P28062).
T1 sequence (whole entry): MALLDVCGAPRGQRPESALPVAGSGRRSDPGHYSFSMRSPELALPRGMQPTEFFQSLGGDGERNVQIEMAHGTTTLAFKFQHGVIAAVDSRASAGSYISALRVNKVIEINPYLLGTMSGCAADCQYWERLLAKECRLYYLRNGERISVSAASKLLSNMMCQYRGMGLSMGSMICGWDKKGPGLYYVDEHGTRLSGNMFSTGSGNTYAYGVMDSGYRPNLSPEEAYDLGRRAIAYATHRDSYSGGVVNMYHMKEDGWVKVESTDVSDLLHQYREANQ
Put plainly: Inhibition of human immunoproteasome beta 5i subunit using Suc-LLVY-AMC as substrate assessed as residual activity at 10 uM preincubated for 30 mins followed by substrate addition measured for 120 mins by fluorescence based assay relative to control. In short, it runs like this: (§1)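 Purified human immunoproteasome or constitutive proteasome subunit activities measured with fluorogenic substrates in presence of 10 μM compound; reported as residual activity.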

In data set [2] the target is T2, Proteasome subunit beta type-8 (Homo sapiens, UniProt P28062).
T2 sequence (P28062 whole entry): T1 sequence (whole entry)
Put plainly: Inhibition of human immunoproteasome beta 5i subunit using Suc-LLVY-AMC as substrate preincubated for 30 mins followed by substrate addition and measured for 120 mins by fluorescence based assay.

In data set [3] the target is T3, Proteasome subunit beta type-10 (Homo sapiens) (UniProt P40306).
T3 sequence (whole entry): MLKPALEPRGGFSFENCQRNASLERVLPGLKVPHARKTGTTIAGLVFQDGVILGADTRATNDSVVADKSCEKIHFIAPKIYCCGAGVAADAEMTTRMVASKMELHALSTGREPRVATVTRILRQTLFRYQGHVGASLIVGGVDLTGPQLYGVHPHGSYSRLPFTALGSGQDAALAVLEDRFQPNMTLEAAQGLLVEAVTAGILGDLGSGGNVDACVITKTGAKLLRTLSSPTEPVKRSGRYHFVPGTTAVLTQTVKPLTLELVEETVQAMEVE
Kind of data set: Inhibition of human immunoproteasome beta 2i subunit at 10 uM using Boc-LRR-AMC as substrate preincubated for 30 mins followed by substrate addition measured for 120 mins by fluorescence based assay. A digest of the protocol:
as §1

For data set [4], the target named is T4, Proteasome subunit beta type-9 (Homo sapiens) (UniProt P28065).
T4 sequence (whole entry): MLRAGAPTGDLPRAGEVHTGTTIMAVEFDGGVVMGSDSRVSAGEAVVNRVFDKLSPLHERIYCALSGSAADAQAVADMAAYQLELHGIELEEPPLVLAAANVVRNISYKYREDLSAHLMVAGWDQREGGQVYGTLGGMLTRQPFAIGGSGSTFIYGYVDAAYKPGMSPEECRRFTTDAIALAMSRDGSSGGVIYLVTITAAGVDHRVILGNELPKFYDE
Put plainly: Inhibition of human immunoproteasome beta 1i subunit at 10 uM using Ac-PAL-AMC as substrate preincubated for 30 mins followed by substrate addition measured for 120 mins by fluorescence based assay. In short, it runs like this: as §1

The target of data set [5] is T5, Proteasome Macropain subunit MB1 (Homo sapiens, UniProt P28074).
T5 sequence (P28074 whole entry): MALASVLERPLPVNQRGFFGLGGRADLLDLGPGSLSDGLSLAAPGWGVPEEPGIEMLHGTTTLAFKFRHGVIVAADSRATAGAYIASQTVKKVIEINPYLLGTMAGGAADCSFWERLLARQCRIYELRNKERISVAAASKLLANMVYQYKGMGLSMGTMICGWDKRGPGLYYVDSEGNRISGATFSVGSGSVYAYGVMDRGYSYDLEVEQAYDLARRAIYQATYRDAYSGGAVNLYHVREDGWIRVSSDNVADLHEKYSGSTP
Kind of data set: Inhibition of human constitutive proteasome beta 5 subunit at 10 uM using Suc-LLVY-AMC as substrate preincubated for 30 mins followed by substrate addition measured for 120 mins by fluorescence based assay. Particulars: 2 h. In short, it runs like this:
as §1

The target of data set [6] is T6, Proteasome subunit beta type-10 (Homo sapiens, UniProt P40306).
T6 sequence (P40306 whole entry): T3 sequence (whole entry)
Kind of data set: Inhibition of human immunoproteasome beta 2i subunit using Boc-LRR-AMC as substrate preincubated for 30 mins followed by substrate addition measured for 120 mins by fluorescence based assay.

The target in data set [7] is T7, Proteasome subunit beta type-9 (Homo sapiens, UniProt P28065).
T7 sequence (P28065 whole entry): T4 sequence (whole entry)
Kind of data set: Inhibition of human immunoproteasome beta 1i subunit using Ac-PAL-AMC as substrate preincubated for 30 mins followed by substrate addition measured for 120 mins by fluorescence based assay.

Data set [8] concerns the target T5, Proteasome Macropain subunit MB1. Kind of data set: Inhibition of human constitutive proteasome beta 5 subunit using Suc-LLVY-AMC as substrate preincubated for 30 mins followed by substrate addition measured for 120 mins by fluorescence based assay.
Data set [9] has as its target T2, Proteasome subunit beta type-8. Put plainly: Inhibition of 20S immunoproteasome beta 5 chymotrypsin-like activity in human THP-1 cell lysates using Suc-LLVY-AMC as substrate preincubated for 30 mins followed by substrate addition and measured for 90 mins by fluorescence based assay. The class given is subcellular, Lysate. In short, it runs like this: (§2)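 Compounds incubated with cell lysates (HeLa: predominantly constitutive proteasome; THP-1: high immunoproteasome) and beta5 activity read with fluorogenic Suc-LLVY-AMC; IC50 determined.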

The target in data set [10] is T1, Proteasome subunit beta type-8 (Homo sapiens). Kind of data set: Inhibition of 26S immunoproteasome beta 5 chymotrypsin-like activity in human THP-1 intact cells using […] as substrate after 2 hrs by luciferase based assay. Format: cell-based.
The target is the same in data set [11]. Put plainly: Inhibition of 26S immunoproteasome beta 5 chymotrypsin-like activity in human HeLa intact cells using […] as substrate after 2 hrs by luciferase based assay. The class given is cell-based.
Data set [12] deals with PBMC. Kind of data set: Inhibition of LPS-induced IL-6 secretion in human PBMC at 10 uM preincubated for 1 hr followed by LPS addition and measured after 24 hrs by cytometric bead array-based FACS analysis. The class given is functional, cell-based. (In general: A flow cytometer gives signals particle by particle.)
Data set [13] relates to PBMC. Put plainly: Inhibition of LPS-induced IL-10 secretion in human PBMC at 10 uM preincubated for 1 hr followed by LPS addition and measured after 24 hrs by cytometric bead array-based FACS analysis. Format: functional, cell-based.
For data set [14], the system named is PBMC. Put plainly: Inhibition of LPS-induced IL-1beta production in human PBMC at 10 uM preincubated for 1 hr followed by LPS addition and measured after 24 hrs by cytometric bead array-based FACS analysis. The class given is functional, cell-based.
The subject of data set [15] is PBMC. Put plainly: Inhibition of LPS-induced IL-8 production in human PBMC at 10 uM preincubated for 1 hr followed by LPS addition and measured after 24 hrs by cytometric bead array-based FACS analysis. The class given is functional, cell-based.
In data set [16] the test system is PBMC. Put plainly: Inhibition of LPS-induced IL-12p70 production in human PBMC at 10 uM preincubated for 1 hr followed by LPS addition and measured after 24 hrs by cytometric bead array-based FACS analysis. The class given is functional, cell-based.
Data set [17] deals with PBMC. Put plainly: Inhibition of LPS-induced TNFalpha production in human PBMC at 10 uM preincubated for 1 hr followed by LPS addition and measured after 24 hrs by cytometric bead array-based FACS analysis. The class given is functional, cell-based.
Data set [18] addresses T1, Proteasome subunit beta type-8 (Homo sapiens). Put plainly: Time-dependent inhibition of human immunoproteasome beta 5i subunit assessed as increase in IC50 value using Suc-LLVY-AMC as substrate co-incubated with substrate without preincubation by fluorescence based analysis relative to 30 mins preincubated compound-treated control. A digest of the protocol:
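IC50 against immunoproteasome beta5i (Suc-LLVY-AMC) determined without pre-incubating compound with enzyme before substrate addition, compared against pre-incubated assay.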

For data set [19] the target is unchanged. Kind of data set: Inhibition of 20S immunoproteasome beta 5 chymotrypsin-like activity in human HeLa cell lysates using Suc-LLVY-AMC as substrate preincubated for 30 mins followed by substrate addition and measured for 90 mins by fluorescence based assay. Particulars: Lysate. The class given is subcellular. A digest of the protocol:
as §2

Active and inactive are the calls of the source. No cut-off for these calls is given here.

In the case of `Cc1c(CC(=O)NCC#N)c(=O)oc2cc3occ(C4CCCCC4)c3cc12`, in data set [1], the Activity was 99%.
As usually defined, the IC50 is the concentration needed to halve the response being measured. Read a high IC50 as weaker potency in that assay. As for `Cc1c(-c2nsc(=O)o2)c(=O)oc2cc3occ(C4CCC4)c3cc12`, the IC50 in data set [2] was 433 nM; in data set [6] it was “Nd(Insoluble)”; in data set [7], “Nd(Insoluble)”; in [8], “Nd(Insoluble)”. The inhibition result in data set [3] and in data set [4] was “inactive” throughout. Also, in [5], the “inhibition (INH)” value is “Not Active”.
For the compound `Cc1c(CCC(=O)N(C)CC#N)c(=O)oc2cc3occ(C4CCCCC4)c3cc12`, in data set [1], the Activity was found to be 111%.
As for `Cc1c(-c2nsc(=O)o2)c(=O)oc2cc3occ(C4CCCC4)c3cc12`, the IC50 in data set [2] was 264 nM; in data set [6] it was “Nd(Insoluble)”; in data set [7], “Nd(Insoluble)”; in [8], “Nd(Insoluble)”. Moreover, the inhibition result in [3] and in data set [4] was “inactive” each time. Further, the “inhibition (INH)” value in data set [5] is listed as “Not Active”.
With `Cc1c(-c2nsc(=O)o2)c(=O)oc2cc3occ(-c4ccc(Br)cc4)c3cc12`, the IC50 is 351 nM in data set [2], “Nd(Insoluble)” in [6], “Nd(Insoluble)” in [7] and “Nd(Insoluble)” in data set [8]. Also, the inhibition entry in data set [3] and in data set [4] was “inactive” throughout. Moreover, the “inhibition (INH)” value in data set [5] is listed as “Not Active”.
Turning to `COc1cccc(-c2coc3cc4oc(=O)c(-c5nsc(=O)o5)c(C)c4cc23)c1`, the IC50 is 226 nM in data set [2], “Nd(Insoluble)” in data set [6], “Nd(Insoluble)” in data set [7] and “Nd(Insoluble)” in data set [8]. For the same compound, the inhibition result in [3] and in data set [4] was “inactive” throughout. The “inhibition (INH)” value in data set [5] was “Not Active”.
Take `Cc1cccc(-c2coc3cc4oc(=O)c(-c5nsc(=O)o5)c(C)c4cc23)c1`: the half-maximal inhibitory concentration (IC50) in [2] is 365 nM; in data set [6] it was “Nd(Insoluble)”; in data set [7], “Nd(Insoluble)”; in [8], “Nd(Insoluble)”. Further, the inhibition entry in data set [3] and in data set [4] was “inactive” in each case. In addition, in [5], the “inhibition (INH)” value was “Not Active”.
Consider `Cc1c(CCC(=O)ON2C(=O)CCC2=O)c(=O)oc2cc3occ(C4CCCCC4)c3cc12`, for which the midpoint of inhibition in data set [2], the IC50, lay at 1830 nM.
Consider `Cc1c(-c2nsc(=O)o2)c(=O)oc2cc3occ(-c4ccc(F)cc4)c3cc12`, for which the IC50 in [2] is 200 nM; in [6], “Nd(Insoluble)”; in [7] it was “Nd(Insoluble)”; in data set [8], “Nd(Insoluble)”. The inhibition entry in data set [3] and in data set [4] was “inactive” in each case. The “inhibition (INH)” value in data set [5] was “Not Active”.
Take `COc1ccccc1-c1coc2cc3oc(=O)c(-c4nsc(=O)o4)c(C)c3cc12`: the IC50 was 227 nM in data set [2], “Nd(Insoluble)” in [6], “Nd(Insoluble)” in data set [7] and “Nd(Insoluble)” in data set [8]. Moreover, the inhibition result in data set [3] and in data set [4] was “inactive” throughout. For the same compound, the “inhibition (INH)” value in [5] is on record as “Not Active”.
On to `CCc1ccc(-c2coc3cc4oc(=O)c(-c5nsc(=O)o5)c(C)c4cc23)cc1`, for which the 50% inhibitory concentration (IC50) in data set [2] is 174 nM; in data set [9], 1530 nM; in data set [6] it was “Nd(Insoluble)”; in data set [7], “Nd(Insoluble)”; in data set [8] it was “Nd(Insoluble)”. In addition, the inhibition entry (in data set [3]; in data set [4]; in data set [10]; in [11]; with PBMC [14]; in the data set on PBMC [15]) was “inactive” throughout. Also, the inhibition entry in the data set with PBMC [16] and in the data set with PBMC [17] was “inactive” each time. Also, the “inhibition (INH)” value in data set [5] was “Not Active”. Also, the inhibition result (in the data set with PBMC [12]; in the data set with PBMC [13]; in [18]; in data set [19]) was “Active” throughout.
On to `Cc1c(CC(=O)ON2C(=O)CCC2=O)c(=O)oc2cc3occ(C4CCCCC4)c3cc12`, for which the Activity in data set [1] is 62%.
Turning to `Cc1c(-c2nsc(=O)o2)c(=O)oc2cc3occ(-c4cccs4)c3cc12`, the half-maximal inhibitory concentration (IC50) in [2] is 141 nM; in data set [6], “Nd(Insoluble)”; in data set [7] it was “Nd(Insoluble)”; in [8], “Nd(Insoluble)”. Besides, the inhibition entry in [3] and in data set [4] was “inactive” each time. Also, in data set [5], the “inhibition (INH)” value was “Not Active”. Also, in data set [18], the inhibition entry was “Active”.
With `Cc1c(CC(=O)N(C)CC#N)c(=O)oc2cc3occ(C4CCCCC4)c3cc12`, in data set [1], the Activity was 101%.
Consider `Cc1c(CCC(=O)NCC#N)c(=O)oc2cc3occ(C4CCCCC4)c3cc12`, for which, in [1], the Activity stood at 102%.
